Source: PubChem
SUMO1-SIM PPI: SUMO1-SIM interaction modulation; P63165; AID 602429; inhibition, % at 20 µM; actives 0.33% (n = 360,000); SUMO1 binding to a labelled peptide, TR-FRET, 1 h; in the data active = inhibition above about 37%
STEP block: inhibitors of human striatal-enriched phosphatase STEP. actives 0.25% (n = 360,000). recombinant STEP, OMFP fluorogenic substrate, fluorescence. inhibition, % at 20 µM. AID 588621. P54829;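 active = inhibition at 20 µM, scaled per plate between control wells, above about 37%, limit read from the data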;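 note: 0% = DMSO with enzyme and substrate and 100% = substrate only without enzyme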
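Material: STEP (striatal-enriched tyrosine phosphatase) enzyme, cell-free; Compound dosing: 20 µM single dose in 1% DMSO; Technique: fluorescence read at 480 nm ex / 540 nm em; Times: reaction 20 min, ambient temperature; Medium: 50 mM Bis-Tris pH 6.0 with 2.5 mM DTT and 0.005% Tween 20; Also added: OMFP at 25 µM.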
DNMT1 inh: DNMT1 (human) enzyme inhibition | P26358 | DNMT1 molecular beacon, Hinp1I cleavage, fluorescence | inhibition (reported as % activation of signal), % at 10 µM | actives 0.83% (n = 360,000); in the data active = inhibition above about 50%
CSN deneddyl inh: CSN deneddylation inhibition | Purified CSN, SCF-Nedd8-OG deneddylation, fluorescence polarization | inhibition, % at 12.5 µM | actives 0.38% (n = 360,000) | AID 651999;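 active = pattern-corrected inhibition above about 35%, with an unprinted fluorescence ratio check between 0.5 and 1.5, limit read from the data, passing the limit was not always enough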;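 note: 0% = enzyme with substrate and 100% = substrate without enzyme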
Target sequence (Q92905 whole entry, looked up, one chain of several): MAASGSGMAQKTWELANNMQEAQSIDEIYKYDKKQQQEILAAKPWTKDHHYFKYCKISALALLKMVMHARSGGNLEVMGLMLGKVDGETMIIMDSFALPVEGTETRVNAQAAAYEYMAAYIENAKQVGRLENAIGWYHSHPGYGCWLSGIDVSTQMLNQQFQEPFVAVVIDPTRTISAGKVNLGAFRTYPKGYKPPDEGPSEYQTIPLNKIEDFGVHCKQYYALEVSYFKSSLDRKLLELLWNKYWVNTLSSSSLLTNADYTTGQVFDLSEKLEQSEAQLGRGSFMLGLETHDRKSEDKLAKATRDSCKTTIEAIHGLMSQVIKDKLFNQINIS
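Material: purified human Csn5 enzyme expressed in HEK293T cells / Medium: Tris buffer pH 7.5, NaCl, DTT, Tween-20, trehalose, ovalbumin / Compound dosing: 12.5 µM single point / Schedule: 90 min incubation of compound, enzyme and substrate at room temperature / Signal: fluorescence polarization of the substrate / Control set: no-enzyme wells high, enzyme-with-substrate wells low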
LMPTP block: LMPTP (human) inhibition; P24666; recombinant LMPTP-A, OMFP fluorogenic substrate, fluorescence intensity; inhibition, % at 20 µM; actives 0.22% (n = 360,000);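 active = compounds that cut the enzyme signal by at least half of the control window in the single-dose screen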;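 note: plate controls were DMSO wells with enzyme plus substrate for no effect and substrate without enzyme for full effect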
Target sequence (P24666 whole entry, looked up): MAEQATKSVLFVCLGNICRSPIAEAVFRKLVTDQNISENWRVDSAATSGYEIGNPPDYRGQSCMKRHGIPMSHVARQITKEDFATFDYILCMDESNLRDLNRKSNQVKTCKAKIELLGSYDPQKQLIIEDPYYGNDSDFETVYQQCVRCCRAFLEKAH
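Assay system: LMPTP-A, protein tyrosine phosphatase of low molecular weight / Medium: pH 6.0 Bis-Tris buffer with DTT and Triton X-100 / Schedule: 50 min enzyme reaction at room temperature, protected from light / Measured by: endpoint fluorescence intensity from OMFP dephosphorylation / Read-out basis: % inhibition relative to no-enzyme and uninhibited control wells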
Scp-1 inhibitor: blocks human Scp-1 phosphatase activity. Q9GZU7. inhibition, % at 20 µM. actives 0.88% (n = 340,000). Recombinant Scp1, phosphopeptide, malachite green phosphate absorbance;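 active = inhibition above about 50% at 20 µM, limit read from the data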;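 note: plate controls were DMSO wells with enzyme for no effect and wells lacking enzyme for full effect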
Target sequence (Q9GZU7 76-261 limits assumed): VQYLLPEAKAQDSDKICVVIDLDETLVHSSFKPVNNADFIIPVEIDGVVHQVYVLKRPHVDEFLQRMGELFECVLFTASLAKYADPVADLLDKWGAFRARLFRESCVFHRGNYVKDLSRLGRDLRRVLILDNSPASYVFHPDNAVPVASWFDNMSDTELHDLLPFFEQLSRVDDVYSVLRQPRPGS
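Test system: SCP-1 catalytic domain; Buffer or medium: Acidic Tris acetate buffer with magnesium and detergent; Also added: Phosphorylated 17-residue peptide substrate; Compound: single 20 µM dose, 1% DMSO; Schedule: enzyme reaction 45 min at room temperature, colour 5 min, stabilisation 30 min; Signal: Phosphate-binding colour reagent, absorbance read at 630 nm.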
Scp1 confirm: confirmation of human Scp-1 phosphatase inhibitors. recombinant SCP-1 catalytic domain, phosphate release, malachite green absorbance. shares compounds with Scp-1 inhibitor. actives 61% (n = 2,500). inhibition, % at 20 µM;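 note: plate controls were DMSO with enzyme for no effect and buffer wells lacking enzyme for full effect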
Scp-1 MG ctr: counter-screen for Scp-1 inhibitors: colorimetric interference; shares compounds with Scp-1 inhibitor; Colorimetric interference counterscreen, malachite green absorbance 630 nm; apparent inhibition (interference), % at 20 µM; 2,500 tested, under 10 active;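 note: compounds added after enzyme reaction finished so only phosphate colour detection is probed; plate controls were DMSO wells with completed Scp-1 reaction for no effect and substrate wells lacking enzyme for full effect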
Scp-1 Tm shift: Scp-1 (human) binding by thermal shift | AID 540329 | shares compounds with Scp-1 inhibitor | Recombinant SCP1, Sypro Orange thermal shift Tm | thermal shift relative to vanadate control, % at 40 µM | actives 25% (n = 1,500);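 active = substances whose mean melting-temperature shift, as a percentage of the reference inhibitor's shift, reaches about 5.3%, limit read from the data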;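 note: 0% = Tm of DMSO wells and 100% = Tm with sodium orthovanadate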
Numbers without * were called inactive; . = not tested or not shown. This is a sample that favours compounds with a hit; in the whole collection about 1.9% have one here.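 Rule for the calls, unless noted: active = inhibition of at least 30% at 20 µM; inactive = the rest.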

SMILES | SUMO1-SIM PPI | STEP block | DNMT1 inh | CSN deneddyl inh | LMPTP block | Scp-1 inhibitor | Scp1 confirm | Scp-1 MG ctr | others
COc1ccc(NC(=O)Nc2cccc3c2O[C@@H](CN(C)S(=O)(=O)c2cn(C)cn2)[C@@H](C)CN([C@H](C)CO)C3=O)cc1 | 4 | 1 | 6 | -1 | 3 | -6 | . | .
CC1(C)Cc2c(sc(NC(=O)C(C)(C)C)c2C#N)C(C)(C)N1 | -2 | 1 | -1 | -4 | 0 | 3 | . | .
CN(C)C(CNC(=O)CSc1nc2sc3c(c2c(=O)n1C)CCCC3)c1ccccc1 (stereo not drawn) | 3 | -5 | 10 | -1 | 0 | 3 | . | .
Cc1ccccc1N1CCN(C(=S)c2ccc(-c3ccc([N+](=O)[O-])cc3)o2)CC1 | -12 | 12 | -6 | 1 | 3 | -11 | . | .
C[C@H](CO)N1C[C@H](C)[C@@H](CN(C)Cc2ccc(C(=O)O)cc2)Oc2c(NC(=O)c3ccncc3)cccc2C1=O | 4 | 0 | 3 | 2 | -1 | 54* | 12 | -11
CCOC(=O)[C@@H]1[C@H]2COc3cc(OC)ccc3[C@@H]2N2C(=O)N(c3ccc(Br)cc3)C(=O)[C@]12C | 1 | 1 | 1 | -1 | 3 | 53* | -24 | -13
CSCCC(N=CC1=C(O)CC(C)(C)CC1=O)C(=O)O (stereo not drawn) | -3 | -4 | -6 | -1 | 1 | 73* | 6 | 7
Cc1ccccc1C(=O)N1CCC(C(=O)OCc2ccccc2Cl)CC1 | 3 | 1 | 0 | 3 | 0 | -10 | . | .
O=C(Cn1ncc(Cl)c(Cl)c1=O)NC1CCS(=O)(=O)C1 (stereo not drawn) | 8 | 1 | 4 | -1 | 0 | 88* | 69* | -8 | Scp-1 Tm shift=-11
COc1ccccc1NS(=O)(=O)c1ccc(OC)c([N+](=O)[O-])c1 | -10 | 0 | 2 | 6 | -1 | -6 | . | .
CCC(C)Oc1cccc(OCCCCN2C(=O)NC(C)(C)C2=O)c1 (stereo not drawn) | -11 | -2 | 3 | 0 | -1 | -6 | . | .
Cc1ccc(CNC(=O)c2cc(=O)c3cc(C)ccc3o2)cc1 | 12 | 24 | 2 | 7 | 29 | 61* | 20 | -15
O=C(NCCN1CCNC1=O)C1CCC(=O)N(Cc2ccccc2F)C1 (stereo not drawn) | 4 | -3 | 3 | 4 | -2 | -7 | -17 | -16
Cn1c(NC(=O)Cc2cccc3ccccc23)cc(=O)n(C)c1=O | 2 | 1 | 2 | -2 | -1 | -12 | -20 | -26
CNc1ccccc1C(=O)OCC(=O)N1CCN(c2ccc(OC)cc2)CC1 | -1 | 3 | 0 | 5 | 1 | 66* | -1 | -7
Cc1cc2cc(CNS(=O)(=O)c3ccccc3)ccc2n1C | -26 | 1 | 26 | -2 | 32 | -6 | . | .
CCOC(=O)c1sc(NC(=O)c2ccc(OC(C)=O)cc2)nc1C | -2 | 2 | 2 | -2 | 0 | 1 | . | .
CCCCC1(C)OC(=O)C(=Cc2ccc(-c3ccc(Cl)c(C(=O)O)c3)o2)C(=O)O1 (stereo not drawn) | 17 | 11 | 37 | 19 | 0 | 60* | 45* | -12 | Scp-1 Tm shift=-28
O=C(CN1C(=O)/C(=C2/SC(=S)N(CCS(=O)(=O)O)C2=O)c2ccccc21)Nc1cccc(C(F)(F)F)c1 | 14 | 5 | 21 | 17 | 5 | 84* | 85* | -15 | Scp-1 Tm shift=885*
C/C(=N/Nc1ccc([N+](=O)[O-])cc1)c1ccc(C)cc1C | -13 | -3 | -7 | 3 | 3 | -8 | . | .
O=C(O)CC/C(=N\NC(=O)CNC(=O)c1ccc(F)cc1)c1ccccc1 | -4 | 2 | 0 | 0 | -2 | -2 | . | .
C[C@H](CO)N1C[C@H](C)[C@@H](CN(C)Cc2ccncc2)Oc2c(NS(=O)(=O)c3cn(C)cn3)cccc2C1=O | 0 | 0 | 4 | -4 | -1 | 57* | 4 | -9
Cc1ccc(NC(=O)CN(C)C(=O)c2ccc(S(=O)(=O)N(C)c3ccccc3)cc2)cc1 | -3 | -3 | -1 | -1 | 0 | 54* | 22 | -13
Cn1ncc(Br)c1C(=O)N/N=C/c1cccc(OC2CSC2)c1 | -10 | -2 | -3 | 1 | -1 | -2 | . | .
COc1ccc(-c2cc(C(=O)Nc3ccccc3SC)no2)cc1 | 3 | -2 | 12 | -3 | -2 | -8 | . | .
SMILES | SUMO1-SIM PPI | STEP block | DNMT1 inh | CSN deneddyl inh | LMPTP block | Scp-1 inhibitor | Scp1 confirm | Scp-1 MG ctr | others
Cc1ccc(C(=O)Nc2cccc(-c3cnc4ccccc4n3)c2)cc1 | -3 | -1 | 9 | -2 | -1 | -9 | . | .
COc1ccc(NC(=O)c2ccc(N3C(=O)C4CC=C(Cl)CC4C3=O)cc2)cc1 (stereo not drawn) | -2 | -3 | -16 | 1 | 3 | 5 | . | .
COc1cccc2cc(C(=O)NCc3ccco3)c(=Nc3ccc(C(=O)O)cc3)oc12 | -17 | 0 | -4 | 0 | 0 | 56* | 32* | -19 | Scp-1 Tm shift=0
Cc1ccc(C(=O)OCC(=O)Nc2ccc3[nH]c(=O)[nH]c3c2)cc1S(=O)(=O)N1CCOCC1 | 7 | -2 | 0 | 3 | 0 | 0 | . | .
CCOc1cc(Br)cc(/C=C2\SC(=Nc3ccccc3)NC2=O)c1O | 2 | 1 | -14 | 4 | 0 | -9 | . | .
O=C(CSc1nc2sc3c(c2c(=O)n1-c1ccccc1)CCCC3)N/N=C/c1ccccc1C(=O)O | 5 | 76* | 5 | 50* | 1 | 78* | 49* | -8 | Scp-1 Tm shift=-5
CC(C)Cc1nnc(NC(=O)C2CC(=O)N(c3ccc4c(c3)OCCO4)C2)s1 (stereo not drawn) | 3 | 3 | -1 | 1 | 0 | 5 | . | .
CCOc1ccc(OCC)c(NC(=O)CSCCc2ccccn2)c1 | -5 | -4 | 1 | 2 | 1 | -13 | . | .
Cn1c(NNC(=O)CCC2CCCCC2)cc(=O)n(C)c1=O | 4 | -5 | 0 | -3 | -1 | -1 | -10 | -12
COc1ccc(C(C)=O)cc1CSc1nc2cc(C(=O)O)ccc2c(=O)n1Cc1ccccc1 | 13 | 13 | -3 | 1 | 1 | 51* | 29 | -22
CC(=O)Nc1ccc(NC(=O)CSc2ccc(-c3ccco3)nn2)cc1 | 5 | 2 | -3 | -2 | 3 | 51* | 14 | -23
O=C(Nc1ccccc1)c1cc2n(n1)C(C(F)(F)F)CC(C1CC1)N2 (stereo not drawn) | -6 | 5 | 0 | -4 | 0 | -7 | . | .
